The target in data set [1] is T1, Solute carrier organic anion transporter family member 1C1 (Homo sapiens, UniProt Q9NYB5).
T1 sequence (Q9NYB5 whole entry): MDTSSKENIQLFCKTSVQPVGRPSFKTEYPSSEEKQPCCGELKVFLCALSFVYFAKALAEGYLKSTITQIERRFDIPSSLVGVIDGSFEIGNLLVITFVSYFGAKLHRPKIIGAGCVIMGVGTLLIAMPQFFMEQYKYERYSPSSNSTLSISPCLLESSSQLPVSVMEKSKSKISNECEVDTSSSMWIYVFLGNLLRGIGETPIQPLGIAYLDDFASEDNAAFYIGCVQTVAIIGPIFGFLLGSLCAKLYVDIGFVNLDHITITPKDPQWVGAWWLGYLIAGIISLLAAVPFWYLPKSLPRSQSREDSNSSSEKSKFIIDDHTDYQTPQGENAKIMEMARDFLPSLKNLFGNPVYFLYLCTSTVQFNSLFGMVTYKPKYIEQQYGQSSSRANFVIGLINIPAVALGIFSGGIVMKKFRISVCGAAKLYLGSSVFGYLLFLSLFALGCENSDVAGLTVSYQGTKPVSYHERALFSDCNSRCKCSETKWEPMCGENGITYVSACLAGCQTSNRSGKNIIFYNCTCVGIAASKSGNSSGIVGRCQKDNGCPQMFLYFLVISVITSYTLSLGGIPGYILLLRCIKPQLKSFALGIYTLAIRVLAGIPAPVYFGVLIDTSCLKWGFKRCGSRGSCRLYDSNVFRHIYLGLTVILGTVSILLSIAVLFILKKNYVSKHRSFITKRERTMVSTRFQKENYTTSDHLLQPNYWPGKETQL
Put plainly: (§1) TP_TRANSPORTER: uptake in Xenopus laevis oocytes. The class given is functional, cell-based. The conditions noted are these: oocyte. Put shortly:
(§2)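 Oocytes were injected with 5 ng of cRNA for human OATP1A2, 1C1, 2B1, 3A1 or 4A1, or with water, then cultured 3 days. Radioactivity was counted by scintillation, water-injected uptake was subtracted, and Km came from nonlinear regression of 12–15 oocytes.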

Data set [2] addresses T2, Solute carrier organic anion transporter family member 4A1 (Homo sapiens, UniProt Q96BD0).
T2 sequence (Q96BD0 whole entry): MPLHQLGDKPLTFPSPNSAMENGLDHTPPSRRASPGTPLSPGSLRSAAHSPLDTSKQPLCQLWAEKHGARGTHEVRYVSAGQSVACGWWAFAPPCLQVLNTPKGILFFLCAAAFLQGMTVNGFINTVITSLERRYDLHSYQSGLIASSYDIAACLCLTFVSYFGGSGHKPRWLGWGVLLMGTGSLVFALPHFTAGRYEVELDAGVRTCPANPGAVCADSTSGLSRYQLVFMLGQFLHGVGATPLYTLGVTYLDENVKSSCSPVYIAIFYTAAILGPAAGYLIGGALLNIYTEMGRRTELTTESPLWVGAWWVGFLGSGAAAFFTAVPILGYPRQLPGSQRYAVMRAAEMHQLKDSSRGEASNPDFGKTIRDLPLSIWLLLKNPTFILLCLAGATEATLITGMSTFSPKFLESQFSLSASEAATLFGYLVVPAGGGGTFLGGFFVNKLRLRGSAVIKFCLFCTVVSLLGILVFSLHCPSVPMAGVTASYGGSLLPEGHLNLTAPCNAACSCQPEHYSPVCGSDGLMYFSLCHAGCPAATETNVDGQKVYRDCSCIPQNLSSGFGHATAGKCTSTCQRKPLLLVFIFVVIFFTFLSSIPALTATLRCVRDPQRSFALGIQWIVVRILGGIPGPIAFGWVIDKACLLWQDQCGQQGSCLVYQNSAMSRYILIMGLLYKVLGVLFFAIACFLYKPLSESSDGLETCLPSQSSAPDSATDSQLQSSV
The description is as §1. To be noted: oocyte. The class given is functional, cell-based. The method, boiled down: as §2

The target in data set [3] is T3, Solute carrier organic anion transporter family member 2B1 (Homo sapiens, UniProt O94956).
T3 sequence (O94956 whole entry): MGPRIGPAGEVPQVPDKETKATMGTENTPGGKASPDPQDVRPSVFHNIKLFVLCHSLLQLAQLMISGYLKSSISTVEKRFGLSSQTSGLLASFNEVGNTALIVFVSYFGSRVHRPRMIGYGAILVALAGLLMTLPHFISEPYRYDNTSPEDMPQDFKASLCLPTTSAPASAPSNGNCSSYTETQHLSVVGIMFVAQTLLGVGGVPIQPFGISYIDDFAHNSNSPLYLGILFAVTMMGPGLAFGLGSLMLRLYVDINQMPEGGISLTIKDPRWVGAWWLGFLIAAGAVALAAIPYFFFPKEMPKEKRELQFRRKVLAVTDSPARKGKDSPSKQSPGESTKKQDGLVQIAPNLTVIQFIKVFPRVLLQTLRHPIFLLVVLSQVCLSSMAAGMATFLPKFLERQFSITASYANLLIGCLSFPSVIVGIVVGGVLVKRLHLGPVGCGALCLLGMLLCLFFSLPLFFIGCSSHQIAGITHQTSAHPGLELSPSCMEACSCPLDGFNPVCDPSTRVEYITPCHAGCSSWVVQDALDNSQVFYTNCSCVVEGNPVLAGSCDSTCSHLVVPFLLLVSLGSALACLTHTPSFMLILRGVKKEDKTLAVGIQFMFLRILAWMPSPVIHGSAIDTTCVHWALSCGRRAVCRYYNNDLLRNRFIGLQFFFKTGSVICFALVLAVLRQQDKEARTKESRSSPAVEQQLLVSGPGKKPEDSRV
Described as §1. The conditions noted are these: oocyte. The class given is functional, cell-based. The method, boiled down:
as §2

Data set [4] addresses T4, Solute carrier organic anion transporter family member 3A1 (Homo sapiens, UniProt Q9UIG8).
T4 sequence (Q9UIG8 whole entry): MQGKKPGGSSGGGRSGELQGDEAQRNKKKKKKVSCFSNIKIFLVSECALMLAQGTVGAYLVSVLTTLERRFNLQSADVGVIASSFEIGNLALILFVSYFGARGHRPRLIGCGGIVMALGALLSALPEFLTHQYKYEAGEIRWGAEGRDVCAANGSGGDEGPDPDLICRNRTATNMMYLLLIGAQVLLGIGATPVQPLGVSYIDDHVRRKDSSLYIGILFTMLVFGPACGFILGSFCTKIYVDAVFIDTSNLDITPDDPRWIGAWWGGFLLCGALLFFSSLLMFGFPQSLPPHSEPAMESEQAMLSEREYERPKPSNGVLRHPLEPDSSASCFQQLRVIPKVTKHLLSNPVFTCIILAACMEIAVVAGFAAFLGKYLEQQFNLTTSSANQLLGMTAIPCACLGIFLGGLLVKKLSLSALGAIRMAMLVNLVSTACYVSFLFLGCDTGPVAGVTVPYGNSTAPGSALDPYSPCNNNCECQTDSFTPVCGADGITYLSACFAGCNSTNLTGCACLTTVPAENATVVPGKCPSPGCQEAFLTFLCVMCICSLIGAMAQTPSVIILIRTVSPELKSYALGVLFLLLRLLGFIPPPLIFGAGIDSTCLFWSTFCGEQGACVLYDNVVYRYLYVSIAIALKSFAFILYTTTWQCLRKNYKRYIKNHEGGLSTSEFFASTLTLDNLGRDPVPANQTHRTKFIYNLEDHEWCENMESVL
The data set is described as §1. The class given is functional, cell-based. The conditions noted are these: oocyte. The method, boiled down:
as §2

For data set [5], the target named is T5, Solute carrier organic anion transporter family member 1A2 (Homo sapiens, UniProt P46721).
T5 sequence (P46721 whole entry): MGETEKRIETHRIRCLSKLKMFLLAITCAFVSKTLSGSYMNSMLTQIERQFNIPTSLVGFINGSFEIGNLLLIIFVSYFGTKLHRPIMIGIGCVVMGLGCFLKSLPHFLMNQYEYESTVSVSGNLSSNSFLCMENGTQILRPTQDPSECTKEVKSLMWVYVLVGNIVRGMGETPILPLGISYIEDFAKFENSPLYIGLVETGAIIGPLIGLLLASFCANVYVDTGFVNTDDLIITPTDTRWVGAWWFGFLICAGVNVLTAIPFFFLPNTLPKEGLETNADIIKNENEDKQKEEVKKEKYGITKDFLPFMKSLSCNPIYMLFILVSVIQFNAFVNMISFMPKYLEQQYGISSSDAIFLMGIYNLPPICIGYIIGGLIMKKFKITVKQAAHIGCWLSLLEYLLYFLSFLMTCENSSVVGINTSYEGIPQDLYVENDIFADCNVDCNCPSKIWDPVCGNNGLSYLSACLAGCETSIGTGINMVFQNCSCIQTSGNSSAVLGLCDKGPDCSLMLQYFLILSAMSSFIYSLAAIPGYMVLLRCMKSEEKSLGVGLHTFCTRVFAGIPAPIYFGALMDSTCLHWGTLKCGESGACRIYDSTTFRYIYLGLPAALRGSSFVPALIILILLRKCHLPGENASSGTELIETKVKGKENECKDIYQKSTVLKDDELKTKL
The description is as §1. The class given is functional, cell-based, Oocyte. The method, boiled down: as §2

Substrate in data set [6]: CCCCCCCC(=O)CC[C@@H]1[C@@H](C/C=C\CCCC(=O)O)[C@@H](O)C[C@H]1O
The data set is described as §1. The class given is functional, cell-based, Oocyte. The method, boiled down:
as §2

Take `CCCCCCCC(=O)CC[C@@H]1[C@@H](C/C=C\CCCC(=O)OC(C)C)[C@@H](O)C[C@H]1O` [UNOPROSTONE ISOPROPYL]: the Activity result in data set [1], in data set [2], in data set [3], in data set [4] and in data set [5] (oocyte) was “is not a substrate [(-)]” throughout.
One may read the Km as the substrate concentration at which the rate is half of its maximum. As for `CCCCCCCC(=O)CC[C@@H]1[C@@H](C/C=C\CCCC(=O)O)[C@@H](O)C[C@H]1O` [UNOPROSTONE], the Activity result in data set [1] and in data set [4] was “is not a substrate [(-)]” each time. Moreover, the Km in data set [5] (Xenopus laevis oocytes) is 93 µM.

B1: Solute carrier organic anion transporter family member 4A1 (Homo sapiens) (protein)
chain: MPLHQLGDKPLTFPSPNSAMENGLDHTPPSRRASPGTPLSPGSLRSAAHSPLDTSKQPLCQLWAEKHGARGTHEVRYVSAGQSVACGWWAFAPPCLQVLNTPKGILFFLCAAAFLQGMTVNGFINTVITSLERRYDLHSYQSGLIASSYDIAACLCLTFVSYFGGSGHKPRWLGWGVLLMGTGSLVFALPHFTAGRYEVELDAGVRTCPANPGAVCADSTSGLSRYQLVFMLGQFLHGVGATPLYTLGVTYLDENVKSSCSPVYIAIFYTAAILGPAAGYLIGGALLNIYTEMGRRTELTTESPLWVGAWWVGFLGSGAAAFFTAVPILGYPRQLPGSQRYAVMRAAEMHQLKDSSRGEASNPDFGKTIRDLPLSIWLLLKNPTFILLCLAGATEATLITGMSTFSPKFLESQFSLSASEAATLFGYLVVPAGGGGTFLGGFFVNKLRLRGSAVIKFCLFCTVVSLLGILVFSLHCPSVPMAGVTASYGGSLLPEGHLNLTAPCNAACSCQPEHYSPVCGSDGLMYFSLCHAGCPAATETNVDGQKVYRDCSCIPQNLSSGFGHATAGKCTSTCQRKPLLLVFIFVVIFFTFLSSIPALTATLRCVRDPQRSFALGIQWIVVRILGGIPGPIAFGWVIDKACLLWQDQCGQQGSCLVYQNSAMSRYILIMGLLYKVLGVLFFAIACFLYKPLSESSDGLETCLPSQSSAPDSATDSQLQSSV
B1: the Km in data set [6] worked out at 132 µM.

B2: Solute carrier organic anion transporter family member 2B1 (Homo sapiens) (protein)
chain: MGPRIGPAGEVPQVPDKETKATMGTENTPGGKASPDPQDVRPSVFHNIKLFVLCHSLLQLAQLMISGYLKSSISTVEKRFGLSSQTSGLLASFNEVGNTALIVFVSYFGSRVHRPRMIGYGAILVALAGLLMTLPHFISEPYRYDNTSPEDMPQDFKASLCLPTTSAPASAPSNGNCSSYTETQHLSVVGIMFVAQTLLGVGGVPIQPFGISYIDDFAHNSNSPLYLGILFAVTMMGPGLAFGLGSLMLRLYVDINQMPEGGISLTIKDPRWVGAWWLGFLIAAGAVALAAIPYFFFPKEMPKEKRELQFRRKVLAVTDSPARKGKDSPSKQSPGESTKKQDGLVQIAPNLTVIQFIKVFPRVLLQTLRHPIFLLVVLSQVCLSSMAAGMATFLPKFLERQFSITASYANLLIGCLSFPSVIVGIVVGGVLVKRLHLGPVGCGALCLLGMLLCLFFSLPLFFIGCSSHQIAGITHQTSAHPGLELSPSCMEACSCPLDGFNPVCDPSTRVEYITPCHAGCSSWVVQDALDNSQVFYTNCSCVVEGNPVLAGSCDSTCSHLVVPFLLLVSLGSALACLTHTPSFMLILRGVKKEDKTLAVGIQFMFLRILAWMPSPVIHGSAIDTTCVHWALSCGRRAVCRYYNNDLLRNRFIGLQFFFKTGSVICFALVLAVLRQQDKEARTKESRSSPAVEQQLLVSGPGKKPEDSRV
For B2, the Michaelis-Menten constant (Km) in data set [6] stood at 91 µM.

(Values after ChEMBL document CHEMBL2073862, “Localization of organic anion transporting polypeptides in the rat and human ciliary body epithelium” (Exp Eye Res, 2005).)
